This is a sample that favours compounds with a hit; in the whole collection about 1.7% have one here.
TPT1 inhibitor = Candida albicans TPT1 enzyme inhibitors, primary screen, biochemical, fluorescence polarization. recombinant caTPT1, FP RNA substrate dephosphorylation. inhibition, % at 5 µM. 300,000 tested, 0.81% active. AID 1962, 2009;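 active = inhibition above the mean of all tested compounds plus 3 SD, set per screening campaign, cut at about 24% in these data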
NR1D1 modulator = modulators of Rev-erb alpha DNA binding, primary screen, biochemical, FITC-DNA, fluorescence polarization, uHTS; AID 1259318, 2017; 370,000 tested, 0.79% active; Rev-erbα–FITC-DNA binding, 90 min; activity, % at 10 µM;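 active = activity above about 14%, limit read from the data; passing the limit was not always enough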
HNF4A DNA FP = change in binding of human HNF4A to DNA, primary screen, biochemical, fluorescence polarization, FITC-DNA. Hepatocyte nuclear factor 4-alpha (Homo sapiens), P41235. 1 h. activity change, % at 10 µM. 360,000 tested, 0.3% active. AID 1224865, 2016; in the data active = activity change above about 30%, passing the limit was not always enough
CSN deneddyl inh = inhibitors of CSN-mediated cullin deneddylation, primary screen, biochemical, fluorescence polarization, uHTS; Purified CSN, SCF-Nedd8-OG deneddylation; inhibition, % at 12.5 µM; 360,000 tested, 0.38% active;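 active = pattern-corrected inhibition above about 35%, with an unprinted fluorescence ratio check between 0.5 and 1.5, limit read from the data, passing the limit was not always enough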
Target sequence (Q92905 whole entry, looked up, one chain of several): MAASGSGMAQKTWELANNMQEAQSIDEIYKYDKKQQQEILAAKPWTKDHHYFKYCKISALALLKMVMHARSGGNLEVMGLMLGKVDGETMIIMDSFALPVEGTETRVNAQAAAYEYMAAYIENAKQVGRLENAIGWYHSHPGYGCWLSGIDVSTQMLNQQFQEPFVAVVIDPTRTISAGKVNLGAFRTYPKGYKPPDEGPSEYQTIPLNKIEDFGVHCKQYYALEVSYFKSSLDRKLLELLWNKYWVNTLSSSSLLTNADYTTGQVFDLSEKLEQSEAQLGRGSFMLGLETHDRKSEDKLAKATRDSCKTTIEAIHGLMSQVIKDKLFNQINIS
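Assay system: purified human Csn5 enzyme expressed in HEK293T cells; measure: % inhibition; also added: SCFSkp2-Nedd8OG substrate at 10 nM final; technique: fluorescence polarization; times: reaction 90 min, room temperature; medium: Tris buffer pH 7.5, NaCl, DTT, Tween-20, trehalose, ovalbumin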
TPT1 inh confirm = Candida albicans TPT1 inhibitors, confirmation, biochemical, fluorescence polarization, triplicate; inhibition, % at 5 µM; recombinant caTPT1, RNase T1 coupled; 2,400 tested, 74% active; shares compounds with TPT1 inhibitor;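 active = inhibition above the primary screen limit, the mean inhibition of all tested compounds plus 3 SD, cut at about 25% in these data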
RNase T1 counter = RNase T1 inhibitors, counter-screen for TPT1 inhibitor project, biochemical, fluorescence polarization | shares compounds with TPT1 inhibitor | RNase T1 cleavage, 1536-well | inhibition, % at 5 µM | 2,400 tested, 83% active;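 active = inhibition above the solvent-only control well mean plus 3 SD, limit set per screening run, cut at about 23% in these data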;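 also: inhibitors block cleavage so intact labeled substrate keeps polarization high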
Target sequence (P00651 whole entry, looked up): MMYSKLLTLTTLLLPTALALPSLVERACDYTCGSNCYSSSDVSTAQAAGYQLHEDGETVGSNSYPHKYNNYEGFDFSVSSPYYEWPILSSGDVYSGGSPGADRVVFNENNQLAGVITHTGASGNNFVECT
CSN5 deneddyl = Csn5 deneddylation inhibitors, confirmation, biochemical, fluorescence polarization, single concentration, SCF-Nedd8OG substrate. shares compounds with CSN deneddyl inh. Csn5 deneddylation of SCF-Nedd8OG, 90 min. inhibition, % at 16.6 µM. 540 tested, 62% active. AID 720654, 2013; in the data active = inhibition above about 50%
MMP-2 counter = MMP-2 protease inhibition counter-screen, confirmation, counter-screen for CSN deneddylation inhibitor project, biochemical, fluorescence, single concentration | shares compounds with CSN deneddyl inh | recombinant MMP-2, FRET substrate fluorescence, 60 min | inhibition, % at 16.6 µM | 540 tested, 33% active | AID 720655, 2013;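 active = corrected plate-normalized z-score of 5 or more, or -5 or less, or inhibition of 15% or more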
Thrombin cntr = blocks bovine thrombin in a CSN deneddylation counter-screen | bovine thrombin cleavage of Ub4-pepOG, fluorescence polarization | AID 720656 | inhibition, % at 16.6 µM | 540 tested, 49% active | shares compounds with CSN deneddyl inh;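 active = inhibition at or above a set limit, with a fluorescence interference ratio between 0.5 and a set maximum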
HNF4A confirm = change in HNF4A binding to DNA, retest, confirmation, biochemical, fluorescence polarization, FITC-DNA; shares compounds with HNF4A DNA FP; 210 tested, 99% active; AID 1224897, 2016; 1 h; activity change, % at 12.5 µM; call rule not given here
NR1D1 mod conf = modulators of Rev-erb alpha DNA binding, confirmation, biochemical, FITC-DNA, fluorescence polarization, single point; shares compounds with NR1D1 modulator; 90 min; activation, % at 25 µM; 3,000 tested, 61% active; AID 1259319, 2017;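 active = activation at or above a set limit, or at least 3 SD above the negative control mean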
RORg counter = modulation of RORgamma DNA binding, dose response, counter-screen for Rev-erb alpha modulator project, biochemical, fluorescence polarization, FITC-DNA; shares compounds with NR1D1 modulator; purified RORgamma protein-FITC-DNA binding; IC50, µM; 910 tested, 8% active;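 active = Compounds whose fitted half-maximal concentration for disrupting protein-DNA binding is below 10 micromolar; the record names Rev-erb in its text, so the target is in doubt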
Large screens that a line does not name were inactive (follow-up assays come after a bar, where shown).

O=C1C(=O)c2ccccc2-c2ccccc21	CSN deneddyl inh 59 | CSN5 deneddyl inactive | MMP-2 counter inactive | Thrombin cntr inactive
O=C1NC(=S)N(c2ccc(F)cc2)C(=O)/C1=C\c1ccoc1	none (no result: TPT1 inhibitor, NR1D1 modulator)
CC1(C)OC(c2ccccc2)=C/C(=C/C=C2C(=O)NC(=O)NC2=O)O1	TPT1 inhibitor 113, CSN deneddyl inh 96 | TPT1 inh confirm 107 | RNase T1 counter 106 | CSN5 deneddyl 195 | MMP-2 counter inactive | Thrombin cntr inactive
COc1ccc(C2SCC(=O)Nc3c2c(C)nn3-c2ccccc2)cc1OC (stereo not given)	none
CN1C(=O)/C(=C\c2ccc(N3CCCCC3)o2)C(=O)NC1=S	TPT1 inhibitor 113, NR1D1 modulator 110 | TPT1 inh confirm 142 | RNase T1 counter 136 | NR1D1 mod conf 132 | RORg counter inactive
O=C1NC(=O)N(c2ccc3c(c2)OCO3)C(=O)/C1=C/c1ccsc1	none (no result: NR1D1 modulator)
COCCCn1c(N)c(C(=O)OCCOC)c2nc3ccccc3nc21	none
CCOC(=O)c1c(NS(=O)(=O)c2ccccc2)n(CCCOC)c2nc3ccccc3nc12	CSN deneddyl inh 49 | CSN5 deneddyl 95 | MMP-2 counter inactive | Thrombin cntr inactive
CCOc1ccc(N2C(=O)NC(=O)/C(=C\c3ccc(N4CCCCC4)o3)C2=O)cc1	TPT1 inhibitor 138, NR1D1 modulator 29 | TPT1 inh confirm 149 | RNase T1 counter 146 | NR1D1 mod conf 33
O=C(COC(=O)c1cc(Br)cc(Br)c1O)NC12CC3CC(CC(C3)C1)C2	none (no result: TPT1 inhibitor)
COc1ccc(CC2(CCc3ccncc3)C(=O)NC(=O)NC2=O)cc1	none
O=C1NC(=O)N(c2ccc3c(c2)OCO3)C(=O)/C1=C/c1cccs1	none
COc1cccc(C)c1NC1=NCCO1	none (no result: TPT1 inhibitor)
CN1C(=O)C(=Cc2ccc(N3CCOCC3)o2)C(=O)N(C)C1=S	TPT1 inhibitor 57, NR1D1 modulator 39, HNF4A DNA FP 87 | TPT1 inh confirm 114 | RNase T1 counter 118 | NR1D1 mod conf 44 | RORg counter inactive
CN1/C(=C\C=C2C(=O)NC(=O)NC2=O)C(C)(C)c2ccccc21	TPT1 inhibitor active, NR1D1 modulator 20 | TPT1 inh confirm 184 | RNase T1 counter 168 | NR1D1 mod conf inactive
CN(C)CCCN=Cc1c(O)n(CCc2ccccc2)c(=O)[nH]c1=O	TPT1 inhibitor 72, HNF4A DNA FP 43 | TPT1 inh confirm 65 | RNase T1 counter 82 | HNF4A confirm 60
O=C1NC(=O)N(c2ccc3c(c2)OCO3)C(=O)/C1=C/c1ccc(N2CCCC2)o1	TPT1 inhibitor 128, CSN deneddyl inh 42 | TPT1 inh confirm 142 | RNase T1 counter 140 | CSN5 deneddyl 124 | MMP-2 counter inactive | Thrombin cntr 83
C=C1C(=O)O[C@@H]2C[C@@H](C)[C@@H]3C=CC(=O)[C@@]3(C)[C@@H](OC(=O)CC(=O)O[C@H]3[C@@H]4C(=C)C(=O)O[C@@H]4C[C@@H](C)[C@@H]4C=CC(=O)[C@]43C)[C@H]12	CSN deneddyl inh 57 | MMP-2 counter inactive | Thrombin cntr 21
CN1C(=O)/C(=C/C=C/c2ccco2)C(=O)NC1=S	CSN deneddyl inh 65 | CSN5 deneddyl inactive | MMP-2 counter 20 | Thrombin cntr 50
CCCCn1c(O)c(/C=C/C=Nc2ccccc2)c(=O)[nH]c1=O	TPT1 inhibitor 141, HNF4A DNA FP 55, CSN deneddyl inh 47 | CSN5 deneddyl inactive | MMP-2 counter inactive | Thrombin cntr 37
CN1C2C[C@H](OC(=O)[C@H](CO)c3ccccc3)CC1[C@@H](O)C2 (stereo not given in full)	none (no result: TPT1 inhibitor, HNF4A DNA FP, CSN deneddyl inh)
CC(=O)[C@H]1CCC2C3CC[C@H]4C[C@H](O)CC[C@]4(C)C3C(=O)C[C@@]21C (stereo not given in full)	none (no result: TPT1 inhibitor, HNF4A DNA FP, CSN deneddyl inh)
O=C(/C=C/c1c[nH]c2ccccc12)c1c(O)n(CCc2ccccc2)c(=O)[nH]c1=O	TPT1 inhibitor 169, NR1D1 modulator 39 | TPT1 inh confirm 177 | RNase T1 counter 162 | NR1D1 mod conf inactive
Cc1cc(N2CCCCC2)ccc1C=C1C(=O)N(C)C(=S)N(C)C1=O	none
Nc1c(C(=O)NCC2CCCO2)c2nc3ccccc3nc2n1Cc1ccco1 (stereo not given)	none
Cn1cc(/C=C2\C(=O)NC(=O)N(c3ccccc3)C2=O)c2ccccc21	none
CCN(CC)CCOC(=O)c1ccc(N=Cc2c(O)[nH]c(=O)[nH]c2=O)cc1	TPT1 inhibitor 60, HNF4A DNA FP 60, CSN deneddyl inh 48 | TPT1 inh confirm 70 | RNase T1 counter 87 | HNF4A confirm 99
Cc1c(N=Cc2c(O)n(C)c(=O)[nH]c2=O)c(=O)n(-c2ccccc2)n1C	none
O=C1NC(=O)N(c2ccccc2)C(=O)/C1=C/C=C/c1ccco1	CSN deneddyl inh 42 | CSN5 deneddyl 58 | MMP-2 counter 16 | Thrombin cntr inactive
Cc1c(C(=O)Nc2ccccc2)c2cc(O)ccc2n1Cc1ccccc1	none

High-throughput results: PubChem BioAssay, several laboratories
